In brackets after ≈: the same amount, converted by molar mass.
What was measured:
Legionella pneumophila = assay: Antibacterial activity against Legionella pneumophila after 24 hrs by broth microdilution method; type: functional
[1] = test system: Mycoplasmoides pneumoniae; assay: Antibacterial activity against Mycoplasma pneumoniae after 24 hrs by broth microdilution method; type: functional
Cutibacterium acnes = assay: Antibacterial activity against Propionibacterium acnes; type: functional
Outline: (§1)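 Anaerobes by CLSI agar dilution on brucella agar with hemin, vitamin K and 5% laked sheep blood; inoculum from 24-h enriched blood agar colonies resuspended in brucella broth to 0.5 McFarland. Plates incubated anaerobically at 35–37°C for 48 h.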

Clostridioides difficile = assay: Antibacterial activity against Clostridium difficile by agar dilution method; type: functional; outline: as §1
Pseudomonas aeruginosa = assay: Antibacterial activity against Pseudomonas aeruginosa after 24 hrs by broth microdilution method; type: functional
Outline: (§2)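 CLSI broth microdilution in cation-adjusted Mueller-Hinton II broth, final inoculum about 5 × 10^5 CFU/ml for most strains; streptococci supplemented with 2–5% lysed horse blood, H. influenzae in Haemophilus test medium. Aerobic incubation at 35–37°C for 24 h; MIC = lowest concentration with no visible growth.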

Acinetobacter baumannii = assay: Antibacterial activity against Acinetobacter baumannii after 24 hrs by broth microdilution method; type: functional; outline: as §2
Enterobacter sp. = assay: Antibacterial activity against Enterobacter sp.; type: functional
Outline: (§3)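 Aerobic isolates run by CLSI broth microdilution in cation-adjusted Mueller-Hinton II broth (streptococci plus 2–5% lysed horse blood), about 5 × 10^5 CFU/ml final; 24 h at 35–37°C aerobically; MIC read as lowest concentration without visible growth.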

Escherichia coli = assay: Antibacterial activity against Escherichia coli after 24 hrs by broth microdilution method; type: functional; outline: as §2
Klebsiella pneumoniae = assay: Antibacterial activity against Klebsiella pneumoniae; type: functional; outline: as §3
Staphylococcus aureus [2] = assay: Effect on cellular viability of methicillin-sensitive Staphylococcus aureus ATCC 29213 by measuring the time required for recovery at 10 times MIC after 1 hr; type: functional
Outline: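 S. aureus in log phase, approximately 2–4 × 10^7 CFU/ml in CAMHB, was exposed to 10× MIC for 1 h at 35 to 37°C with shaking, then diluted 1:1,000 into prewarmed CAMHB. Viable counts were taken hourly for 4 to 8 h. PAE = T − C, the time to a 1-log10 rise, treated versus untreated. Mean of two independent experiments.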

Staphylococcus aureus [3] = assay: Antibacterial activity against methicillin-susceptible Staphylococcus aureus after 24 hrs by broth microdilution method; type: functional
Outline: (§4)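 Broth microdilution per CLSI in cation-adjusted Mueller-Hinton II broth, final inoculum approximately 5 × 10^5 CFU/ml. Plates were incubated aerobically at 35 to 37°C for 24 h. MIC was the lowest concentration giving no visible growth. Reserpine, where used, was at a final concentration of 20 μg/ml.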

Staphylococcus aureus [4] = assay: Antibacterial activity against methicillin-resistant Staphylococcus aureus after 24 hrs by broth microdilution method; type: functional; outline: as §4
Enterococcus faecalis = assay: Antibacterial activity against Enterococcus faecalis; type: functional; outline: as §3
Enterococcus faecium = assay: Antibacterial activity against Enterococcus faecium; type: functional; outline: as §3
Streptococcus pyogenes = assay: Antibacterial activity against Streptococcus pyogenes; type: functional; outline: as §3
Haemophilus influenzae = assay: Antibacterial activity against Haemophilus influenzae after 24 hrs by broth microdilution method; type: functional; outline: as §2
Neisseria meningitidis = assay: Antibacterial activity against Neisseria meningitidis after 24 hrs by broth microdilution method; type: functional; outline: as §2
Neisseria gonorrhoeae = assay: Antibacterial activity against Neisseria gonorrhoeae after 24 hrs by broth microdilution method; type: functional; outline: as §2
Moraxella catarrhalis = assay: Antibacterial activity against Moraxella catarrhalis after 24 hrs by broth microdilution method; type: functional; outline: as §2
Streptococcus pneumoniae = assay: Antibacterial activity against Streptococcus pneumoniae by agar dilution method; type: functional
Streptococcus viridans = assay: Antibacterial activity against Streptococcus viridans after 24 hrs by broth microdilution method; type: functional; outline: as §2
Staphylococcus aureus [5] = assay: Antibacterial activity against […] Staphylococcus aureus ATCC 29213 in presence of 20 ug/ml reserpine after 24 hrs by broth microdilution method; type: functional; details: ATCC 29213, 24 h; outline: as §4
Staphylococcus aureus [6] = assay: Antibacterial activity against ethidium bromide-resistant Staphylococcus aureus BSA678 after 24 hrs by broth microdilution method; type: functional; details: BSA678, 24 h; outline: as §4
[7] = Cmax in mouse at 20 mg/kg, sc; type: ADME, organism-based; parameters: dose 20 mg/kg, route subcutaneous; details: in vivo
Outline: (§5)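 Fasted mice given one subcutaneous dose (20 or 50 mg/kg); blood taken from groups of three at 0.08, 0.25, 0.5, 1, 2, 4, 8, 24 h. Plasma protein-precipitated with cold acetonitrile plus internal standard, LC-MS/MS (C8, positive ESI, SRM); calibration 5–15,000 ng/ml. Noncompartmental analysis of mean concentrations; AUC to last quantifiable point by linear trapezoidal rule.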

[8] = Cmax in mouse at 50 mg/kg, sc; type: ADME, organism-based; parameters: dose 50 mg/kg, route subcutaneous; details: in vivo; outline: as §5
[9] = AUC (0-24 hrs) in mouse at 20 mg/kg, sc; type: ADME, organism-based; parameters: time < 24 hr, dose 20 mg/kg, route subcutaneous; details: plasma; outline: as §5
[10] = AUC (0-24 hrs) in mouse at 50 mg/kg, sc; type: ADME, organism-based; parameters: time < 24 hr, dose 50 mg/kg, route subcutaneous; details: plasma; outline: as §5
[11] = Tmax in mouse at 20 mg/kg, sc; type: ADME, organism-based; parameters: dose 20 mg/kg, route subcutaneous; details: in vivo; outline: as §5
[12] = Tmax in mouse at 50 mg/kg, sc; type: ADME, organism-based; parameters: dose 50 mg/kg, route subcutaneous; details: in vivo; outline: as §5
Staphylococcus aureus [13] = assay: Antibacterial activity against ethidium bromide-resistant Staphylococcus aureus Mu50 after 24 hrs by broth microdilution method; type: functional; details: Mu50, 24 h; outline: as §4
Staphylococcus aureus [14] = assay: Antibacterial activity against […] Staphylococcus aureus ATCC 29213 after 24 hrs by broth microdilution method; type: functional; details: ATCC 29213, 24 h; outline: as §4
Staphylococcus aureus [15] = assay: Antibacterial activity against ethidium bromide-resistant Staphylococcus aureus Mu50 in presence of 20 ug/ml reserpine after 24 hrs by broth microdilution method; type: functional; details: Mu50, 24 h; outline: as §4
Staphylococcus aureus [16] = assay: Antibacterial activity against ethidium bromide-resistant Staphylococcus aureus BSA643 after 24 hrs by broth microdilution method; type: functional; details: BSA643, 24 h; outline: as §4
Staphylococcus aureus [17] = assay: microbe, parasite or virus in culture; details: Mu50

SMILES: C[C@H]1c2cccc(O)c2C(=O)C2=C(O)[C@]3(O)C(=O)C(C(N)=O)=C(O)[C@@H](N(C)C)[C@@H]3[C@@H](O)[C@@H]21.O [DOXYCYCLINE]
- MIC (Legionella pneumophila): 1 µg/mL
- MIC [1]: 0.25 µg/mL

SMILES: Cc1ncc([N+](=O)[O-])n1CCO [METRONIDAZOLE]
- MIC50 (Cutibacterium acnes): > 64 µg/mL
- MIC90 (Cutibacterium acnes): > 64 µg/mL
- MIC50 (Clostridioides difficile): 0.5 µg/mL (≈ 2.92 µM)
- MIC90 (Clostridioides difficile): 0.5 µg/mL (≈ 2.92 µM)

SMILES: CC(C)(O/N=C(\C(=O)N[C@@H]1C(=O)N2C(C(=O)[O-])=C(C[n+]3ccccc3)CS[C@H]12)c1csc(N)n1)C(=O)O [CEFTAZIDIME]
- MIC50 (Pseudomonas aeruginosa): 2 µg/mL (≈ 3.66 µM)
- MIC90 (Pseudomonas aeruginosa): 32 µg/mL (≈ 58.5 µM)
- MIC50 (Acinetobacter baumannii): 4 µg/mL (≈ 7.32 µM)
- MIC90 (Acinetobacter baumannii): > 32 µg/mL
- MIC50 (Enterobacter sp.): 0.5 µg/mL (≈ 0.915 µM)
- MIC90 (Enterobacter sp.): > 32 µg/mL
- MIC50 (Escherichia coli): 0.25 µg/mL (≈ 0.457 µM)
- MIC90 (Escherichia coli): 0.5 µg/mL (≈ 0.915 µM)
- MIC50 (Klebsiella pneumoniae): 32 µg/mL (≈ 58.5 µM)
- MIC90 (Klebsiella pneumoniae): > 32 µg/mL

SMILES: CCN1CC(C(=O)O)C(=O)c2cc(F)c(N3CCNCC3)cc21 (stereo not drawn)
- Post anitbiotic effect (Staphylococcus aureus [2]): 1.6 h

SMILES: Cc1onc(-c2ccccc2)c1C(=O)N[C@@H]1C(=O)N2[C@@H]1SC(C)(C)[C@@H]2C(=O)O [OXACILLIN]
- MIC50 (Staphylococcus aureus [3]): 0.5 µg/mL (≈ 1.25 µM)
- MIC90 (Staphylococcus aureus [3]): 0.5 µg/mL (≈ 1.25 µM)
- MIC50 (Staphylococcus aureus [4]): > 16 µg/mL
- MIC90 (Staphylococcus aureus [4]): > 16 µg/mL

SMILES: CC[C@H]1OC(=O)[C@H](C)[C@@H](O[C@H]2C[C@@](C)(OC)[C@@H](O)[C@H](C)O2)[C@H](C)[C@@H](O[C@@H]2O[C@H](C)C[C@H](N(C)C)[C@H]2O)[C@](C)(O)C[C@@H](C)CN(C)[C@H](C)[C@@H](O)[C@]1(C)O [AZITHROMYCIN]
- MIC50 (Staphylococcus aureus [3]): 1 µg/mL (≈ 1.34 µM)
- MIC90 (Staphylococcus aureus [3]): > 8 µg/mL
- MIC50 (Enterococcus faecalis): 4 µg/mL (≈ 5.34 µM)
- MIC90 (Enterococcus faecalis): > 16 µg/mL
- MIC50 (Enterococcus faecium): > 16 µg/mL
- MIC90 (Enterococcus faecium): > 16 µg/mL
- MIC50 (Streptococcus pyogenes): 0.12 µg/mL (≈ 0.16 µM)
- MIC90 (Streptococcus pyogenes): > 8 µg/mL
- MIC (Legionella pneumophila): 0.12 µg/mL (≈ 0.16 µM)
- MIC [1]: ≤ 0.004 µg/mL
- MIC50 (Haemophilus influenzae): 0.5 µg/mL (≈ 0.668 µM)
- MIC90 (Haemophilus influenzae): 2 µg/mL (≈ 2.67 µM)
- MIC50 (Neisseria meningitidis): 0.5 µg/mL (≈ 0.668 µM)
- MIC90 (Neisseria meningitidis): 1 µg/mL (≈ 1.34 µM)
- MIC50 (Neisseria gonorrhoeae): 0.06 µg/mL (≈ 0.0801 µM)
- MIC90 (Neisseria gonorrhoeae): 0.12 µg/mL (≈ 0.16 µM)
- MIC50 (Moraxella catarrhalis): 0.015 µg/mL (≈ 0.02 µM)
- MIC90 (Moraxella catarrhalis): 0.03 µg/mL (≈ 0.0401 µM)
- MIC50 (Staphylococcus aureus [4]): > 8 µg/mL
- MIC50 (Streptococcus pneumoniae): 4 µg/mL (≈ 5.34 µM)
- MIC90 (Streptococcus pneumoniae): > 8 µg/mL
- MIC50 (Streptococcus viridans): 1 µg/mL (≈ 1.34 µM)
- MIC90 (Streptococcus viridans): 4 µg/mL (≈ 5.34 µM)

SMILES: O=C(O)c1cn(C2CC2)c2cc(N3CCNCC3)c(F)cc2c1=O [CIPROFLOXACIN]
- MIC (Staphylococcus aureus [5]): 0.25 µg/mL
- MIC (Staphylococcus aureus [6]): > 64 µg/mL
- Cmax [7]: 3360 ng/mL
- Cmax [8]: 7720 ng/mL
- AUC(0-t) at 24 h [9]: 5950 ng·h/mL
- AUC(0-t) at 24 h [10]: 14400 ng·h/mL
- Tmax [11]: 30 min
- Tmax [12]: 30 min
- MIC50 (Neisseria gonorrhoeae): 0.004 µg/mL (≈ 0.0121 µM)
- MIC90 (Neisseria gonorrhoeae): 0.008 µg/mL (≈ 0.0241 µM)
- MIC (Staphylococcus aureus [13]): 32 µg/mL (≈ 96.6 µM)
- MIC (Staphylococcus aureus [14]): 0.25 µg/mL (≈ 0.754 µM)
- MIC (Staphylococcus aureus [15]): 32 µg/mL
- MIC (Staphylococcus aureus [16]): 128 µg/mL (≈ 386 µM)
- MIC (Staphylococcus aureus [17]): > 64 µg/mL

SMILES: CO/N=C(\C(=O)N[C@@H]1C(=O)N2C(C(=O)O)=C(CSc3nc(=O)c(O)nn3C)CS[C@H]12)c1csc(N)n1 [CEFTRIAXONE]
- MIC50 (Streptococcus pyogenes): 0.03 µg/mL (≈ 0.0541 µM)
- MIC90 (Streptococcus pyogenes): 0.03 µg/mL (≈ 0.0541 µM)
- MIC50 (Haemophilus influenzae): < 0.008 µg/mL
- MIC90 (Haemophilus influenzae): 0.015 µg/mL (≈ 0.027 µM)
- MIC50 (Neisseria gonorrhoeae): 0.004 µg/mL (≈ 0.00721 µM)
- MIC90 (Neisseria gonorrhoeae): 0.03 µg/mL (≈ 0.0541 µM)
- MIC50 (Pseudomonas aeruginosa): 64 µg/mL (≈ 115 µM)
- MIC90 (Pseudomonas aeruginosa): > 64 µg/mL
- MIC50 (Moraxella catarrhalis): 0.5 µg/mL (≈ 0.902 µM)
- MIC90 (Moraxella catarrhalis): 1 µg/mL (≈ 1.8 µM)
- MIC50 (Streptococcus pneumoniae): 0.12 µg/mL (≈ 0.216 µM)
- MIC90 (Streptococcus pneumoniae): > 2 µg/mL
- MIC50 (Streptococcus viridans): 0.12 µg/mL (≈ 0.216 µM)
- MIC90 (Streptococcus viridans): 1 µg/mL (≈ 1.8 µM)
- MIC50 (Acinetobacter baumannii): 8 µg/mL (≈ 14.4 µM)
- MIC90 (Acinetobacter baumannii): > 64 µg/mL
- MIC50 (Enterobacter sp.): 0.12 µg/mL (≈ 0.216 µM)
- MIC90 (Enterobacter sp.): > 64 µg/mL
- MIC50 (Escherichia coli): 0.06 µg/mL (≈ 0.108 µM)
- MIC90 (Escherichia coli): 0.06 µg/mL (≈ 0.108 µM)
- MIC50 (Klebsiella pneumoniae): 16 µg/mL (≈ 28.9 µM)
- MIC90 (Klebsiella pneumoniae): 32 µg/mL (≈ 57.7 µM)

SMILES: C[C@@H](O)[C@H]1C(=O)N2C(C(=O)O)=C(S[C@@H]3CN[C@H](C(=O)N(C)C)C3)[C@H](C)[C@H]12 [MEROPENEM]
- MIC50 (Neisseria meningitidis): 0.008 µg/mL (≈ 0.0209 µM)
- MIC90 (Neisseria meningitidis): 0.015 µg/mL (≈ 0.0391 µM)

Source: ChEMBL document CHEMBL1147099, “In vitro and in vivo antibacterial activities of heteroaryl isothiazolones against resistant gram-positive pathogens” (Antimicrob Agents Chemother, 2007)
